For assay [1], the species on record is Ovis aries. Particulars: 300 uM.
Assay [2] relates to U2OS. Description: Inhibition of clathrin in human U2OS cells assessed as texas red-Tf endocytosis incubated 30 mins prior to texas red-Tf addition measured after 8 mins. In kind it is cell-based. In short, it runs like this:
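U2OS cells preincubated 30 min with inhibitor (1 to 300 μM) or vehicle, then 4 μg/mL Tf-A594 added for 8 min at 37 °C. Uptake quantified by automated imaging and analysis, ~1200 cells per point. IC50 fitted; reported as mean ±95% CI from three wells.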

In assay [3] the target is T1, Clathrin heavy chain 1 (Homo sapiens, UniProt Q00610). As to the kind of experiment: Inhibition of recombinant GST-tagged clathrin heavy chain (unknown origin) after 1 hr by ELISA.
T1 sequence (Q00610 whole entry): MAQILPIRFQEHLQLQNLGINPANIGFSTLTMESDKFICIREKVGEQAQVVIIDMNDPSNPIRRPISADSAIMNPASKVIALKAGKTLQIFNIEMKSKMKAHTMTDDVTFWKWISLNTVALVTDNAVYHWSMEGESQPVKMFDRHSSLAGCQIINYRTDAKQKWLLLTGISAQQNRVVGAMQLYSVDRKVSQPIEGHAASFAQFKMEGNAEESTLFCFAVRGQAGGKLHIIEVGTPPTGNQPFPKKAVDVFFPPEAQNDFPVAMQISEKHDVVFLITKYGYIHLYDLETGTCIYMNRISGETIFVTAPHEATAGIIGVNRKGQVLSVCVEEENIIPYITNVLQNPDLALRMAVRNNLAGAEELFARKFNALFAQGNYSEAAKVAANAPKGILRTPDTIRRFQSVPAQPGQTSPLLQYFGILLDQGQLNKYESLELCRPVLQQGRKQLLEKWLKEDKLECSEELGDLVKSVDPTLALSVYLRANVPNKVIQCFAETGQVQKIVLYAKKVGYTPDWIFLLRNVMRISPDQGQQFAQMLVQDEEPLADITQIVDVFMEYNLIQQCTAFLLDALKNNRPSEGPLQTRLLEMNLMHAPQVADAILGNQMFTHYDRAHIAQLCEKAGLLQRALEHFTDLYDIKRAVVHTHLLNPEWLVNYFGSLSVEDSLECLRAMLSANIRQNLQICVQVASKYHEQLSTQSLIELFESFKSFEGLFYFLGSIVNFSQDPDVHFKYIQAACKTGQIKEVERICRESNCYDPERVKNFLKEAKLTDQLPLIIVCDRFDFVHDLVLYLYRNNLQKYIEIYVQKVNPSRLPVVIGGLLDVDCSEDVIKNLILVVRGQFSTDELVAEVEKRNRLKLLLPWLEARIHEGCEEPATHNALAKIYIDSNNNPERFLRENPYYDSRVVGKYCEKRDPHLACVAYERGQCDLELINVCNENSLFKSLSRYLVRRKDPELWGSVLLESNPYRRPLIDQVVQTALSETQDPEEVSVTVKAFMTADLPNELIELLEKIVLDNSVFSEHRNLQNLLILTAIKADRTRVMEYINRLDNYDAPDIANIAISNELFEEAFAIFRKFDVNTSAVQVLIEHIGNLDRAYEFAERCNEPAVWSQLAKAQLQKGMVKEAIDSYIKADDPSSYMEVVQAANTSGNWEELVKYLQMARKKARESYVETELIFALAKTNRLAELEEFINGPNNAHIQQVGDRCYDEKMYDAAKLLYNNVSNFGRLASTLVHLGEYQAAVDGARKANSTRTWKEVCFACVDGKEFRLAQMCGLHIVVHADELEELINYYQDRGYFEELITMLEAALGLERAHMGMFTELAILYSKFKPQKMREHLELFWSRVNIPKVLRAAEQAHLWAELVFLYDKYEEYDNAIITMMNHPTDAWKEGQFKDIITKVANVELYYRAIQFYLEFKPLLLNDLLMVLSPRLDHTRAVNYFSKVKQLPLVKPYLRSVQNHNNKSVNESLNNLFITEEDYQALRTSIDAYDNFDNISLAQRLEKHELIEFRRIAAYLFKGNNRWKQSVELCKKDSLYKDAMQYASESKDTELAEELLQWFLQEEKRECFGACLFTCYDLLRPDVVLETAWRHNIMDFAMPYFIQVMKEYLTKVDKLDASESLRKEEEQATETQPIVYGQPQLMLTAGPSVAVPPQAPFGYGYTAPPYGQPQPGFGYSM
For assay [4], the species on record is Ovis aries. As to the kind of experiment: Inhibition of phosphotidylserine-stimulated sheep brain dynamin 1 GTPase activity assessed as inhibition of phosphate release from GTP at 100 uM after 30 mins by malachite green reagent method.
Assay [5] concerns the target T1, Clathrin heavy chain 1. Description: Inhibition of recombinant GST-tagged clathrin heavy chain (unknown origin) at 100 uM after 1 hr by ELISA.
Assay [6] in a line: Inhibition of phosphotidylserine-stimulated sheep brain dynamin 1 GTPase activity assessed as inhibition of phosphate release from GTP after 30 mins by malachite green reagent method. Details: species or system Ovis aries. In short, it runs like this: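 Native dynamin I purified from sheep brain (peripheral membrane fraction, GST-Amph2-SH3-sepharose affinity). Dynamin (20 nM) stimulated by 4 μg/mL sonicated phosphatidylserine with compound for 30 min at 37 °C. Buffer: 5 mM Tris-HCl pH 7.4, 10 mM NaCl, 2 mM Mg2+, 1 μg/mL leupeptin, 0.1 mM PMSF, 0.3 mM GTP. Phosphate release read by malachite green.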

SMILES strings stand for the structures. The source made the active and inactive calls. No cut-off for these calls is given here.

Broadly, the IC50 is the concentration that inhibits the measured activity by half.

`Cc1ccc(CN2C(=O)c3cccc4cc(S(=O)(=O)O)cc(c34)C2=O)cc1`: the inhibition result in assay [1] and in assay [2] was “inactive” throughout.
With `CCCN1C(=O)c2cccc3c(N)c(S(=O)(=O)O)cc(c23)C1=O`, in assay [3], the half-inhibitory concentration (IC50) was 120 µM.
On to `O=C1c2cccc3cc(S(=O)(=O)O)cc(c23)C(=O)N1Cc1ccc(O)cc1`, for which the inhibition result in assay [1] and in assay [2] was “inactive” in each case.
On to `Nc1ccc(N2C(=O)c3cccc4cc(S(=O)(=O)O)cc(c34)C2=O)cc1`, for which the inhibition entry in assay [4], in assay [2] and in assay [5] was “inactive” each time.
Turning to `O=C1c2cccc3cc(S(=O)(=O)O)cc(c23)C(=O)N1Cc1ccc(F)cc1`, the inhibition result in assay [2] was “inactive”. Besides, the IC50 in assay [6] was 306 µM.
Turning to `O=C1c2cccc3cc(S(=O)(=O)O)cc(c23)C(=O)N1Cc1ccc(Br)cc1`, the inhibition result in assay [1] and in assay [2] was “inactive” throughout.
With `Nc1ccc(CN2C(=O)c3cccc4c(Cl)ccc(c34)C2=O)cc1`, the inhibition entry in assay [5] was “inactive”.
For `O=C1c2cccc3cc(S(=O)(=O)O)cc(c23)C(=O)N1Cc1ccc(Cl)cc1`, the inhibition result in assay [2] was “inactive”. The half-maximal inhibitory concentration (IC50) in assay [6] came to 111 µM.
In the case of `Nc1ccc(CN2C(=O)c3cccc4cc([N+](=O)[O-])cc(c34)C2=O)cc1`, the inhibition entry in assay [5] is “inactive”.
On to `COc1ccc(CN2C(=O)c3cccc4cc(S(=O)(=O)O)cc(c34)C2=O)cc1`, for which the inhibition result in assay [1] and in assay [2] was “inactive” in each case.
As for `COc1cc2c3c(cccc3c1)C(=O)N(Cc1ccc(N)cc1)C2=O`, the inhibition result in assay [5] was “inactive”.
`Nc1ccc(CN2C(=O)c3cccc4c([N+](=O)[O-])ccc(c34)C2=O)cc1`: the inhibition result in assay [5] is “inactive”.
Same read-out and setting: then `Nc1ccc(CN2C(=O)c3cccc4cc(N)cc(c34)C2=O)cc1`, with “inactive”.
`O=C1c2cccc3cc(S(=O)(=O)O)cc(c23)C(=O)N1Cc1ccc([N+](=O)[O-])cc1`: the inhibition entry in assay [2] and in assay [5] was “inactive” each time. In assay [6], the half-inhibitory concentration (IC50) worked out at 49 µM.
Turning to `Nc1ccc(CN2C(=O)c3cccc4cccc(c34)C2=O)cc1`, the inhibition entry in assay [5] was “inactive”.
For the compound `Nc1cccc(CN2C(=O)c3cccc4cc(S(=O)(=O)O)cc(c34)C2=O)c1`, the inhibition result in assay [2] was “inactive”. Further, the IC50 in assay [6] was 264 µM.
Turning to `Nc1ccc(CN2C(=O)c3cc([N+](=O)[O-])cc4cc([N+](=O)[O-])cc(c34)C2=O)cc1`, in assay [5], the inhibition result is “inactive”.
Still for that read-out and setting: then `Nc1ccc(CN2C(=O)c3cccc4c(Br)ccc(c34)C2=O)cc1`, with “inactive”.
Consider `CN(C)c1ccc(CN2C(=O)c3cccc4cc(S(=O)(=O)O)cc(c34)C2=O)cc1`, for which the inhibition entry in assay [1] and in assay [2] was “inactive” each time.
Take `Nc1ccc(CN2C(=O)c3cccc4c(N)ccc(c34)C2=O)cc1`: the inhibition result in assay [5] is “inactive”.
As to `Nc1ccccc1CN1C(=O)c2cccc3cc(S(=O)(=O)O)cc(c23)C1=O`, the inhibition result in assay [2] is “inactive”. Besides, the IC50 in assay [6] turned out to be 108 µM.
Consider `O=C1c2cccc3cc(S(=O)(=O)O)cc(c23)C(=O)N1Cc1ccccc1`, for which the inhibition result in assay [1] and in assay [2] was “inactive” in each case.
As for `Nc1ccc(CN2C(=O)c3cccc4c(S(=O)(=O)O)ccc(c34)C2=O)cc1`, the inhibition result in assay [5] was “inactive”.
The same measure, in the same setting: then `Nc1ccc(CN2C(=O)c3cccc4cc(O)cc(c34)C2=O)cc1`, with “inactive”.
`O=C(O)c1ccc(CN2C(=O)c3cccc4cc(S(=O)(=O)O)cc(c34)C2=O)cc1`: in assay [2], the inhibition entry was “inactive”. Besides, the IC50 in assay [6] is 185 µM.
In the case of `Nc1ccc(CN2C(=O)c3cccc4cc(S(=O)(=O)O)cc(c34)C2=O)cc1`, the inhibition result in assay [4] and in assay [2] was “inactive” throughout.
For `Nc1ccc(CN2C(=O)c3cccc4cc(Br)cc(c34)C2=O)cc1`, the inhibition result in assay [5] was “inactive”.

The values are drawn from ChEMBL document CHEMBL3108769, “Development of 1,8-naphthalimides as clathrin inhibitors” (J Med Chem, 2014).
